Compound activity from PubChem BioAssay.
A selection: hits, their analogues and other compounds. The true share with any hit is near 2.9%.
TRPC4 block: TRPC4 (mouse) channel inhibition; HEK293 TRPC4beta/mu-opioid, DAMGO-evoked Fluo4 calcium flux; hits give low values; B-score at 10 µM; actives 0.39% (n = 300,000); AID 2247;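 active = B-score over 3 SD under the library average, no early fluorescence shift, positive overall ratio signal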
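Material: HEK293 cells with stable TRPC4beta plus mu-opioid receptor expression / Probe or stimulus: DAMGO in two steps, submaximal then maximal / Compound: single concentration per test compound / Technique: kinetic Fluo4 fluorescence imaging of calcium influx / Read-out: per-well B score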
TRPC6 activator: mouse TRPC6 channel activation. HEK293-TRPC6 membrane potential dye fluorescence; hits give high values. actives 0.13% (n = 310,000). B-score at 10 µM. AID 2550. Q61143;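 active = B-score of the integrated fluorescence ratio above library mean plus 3 SD, and starting fluorescence ratio within library mean plus 5 SD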;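 also: higher score means more depolarization so channel activation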
TRPC4 act: opens the mouse TRPC4 cation channel; B-score at 10 µM; HEK293 TRPC4beta/mu-opioid, Fluo4 calcium fluorescence; hits give high values; actives 0.49% (n = 310,000);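 active = B-score above 5 SD of library B-scores, and initial fluorescence ratio not above library mean plus 5 SD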;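 also: positive B-score marks a calcium rise read as TRPC4 activation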
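System: HEK293 cells stably co-expressing mouse TRPC4beta and mu-opioid receptor; Schedule: Fluo4 dye loading 45 min at room temperature, 110 s recording; Detection: Fluo4 fluorescence, kinetic; Evaluation: B-scored integrated calcium fluorescence ratio; Controls: buffer (low) and maximal DAMGO (high).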
TRPC4 potent: allosterically enhances the mouse TRPC4 cation channel; Q9QUQ5; HEK293 TRPC4beta/mu-opioid, DAMGO EC20, Fluo-4 Ca2+ flux; hits give high values; B-score at 10 µM; actives 0.42% (n = 310,000); AID 2227;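 active = B-score of calcium response area above 5 SD of library B-scores, with initial fluorescence ratio within 5 SD of library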;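 also: B-score of integrated fluorescence ratio over time as area under calcium response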
Kir21 inh: inhibitors of mouse Kir2.1 inward-rectifier potassium channel; AID 1672; P35561; HEK293-Kir2.1, FluxOR thallium flux fluorescence; hits give low values; actives 0.85% (n = 310,000); B-score at 10 µM;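 active = fluorescence ratio B-score at or below minus 3 SD of library scores, with starting-brightness B-score within 2 SD, cut at about -4.2 in these data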;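 also: channel flux triggered by added potassium and thallium sulfate stimulus; B-score of peak minus minimum fluorescence over baseline after thallium stimulus; more negative B-score means stronger Kir2.1 block with less thallium influx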
TRPC6 inhibitor: inhibitors of mouse TRPC6 channel; actives 1.1% (n = 310,000); Q61143; HEK293-TRPC6, membrane potential dye, ACh-evoked depolarization; hits give low values; AID 2553; B-score at 10 µM;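 active = B-score under library mean minus 3 SD, initial fluorescence not abnormally high, positive integrated signal ratio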;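 also: B-score derived from integrated fluorescence ratio over the kinetic read; more negative B-score means stronger inhibition of depolarization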
* = called active by the depositor; i = inactive.

SMILES | TRPC4 block | TRPC6 activator | TRPC4 act | TRPC4 potent | Kir21 inh | TRPC6 inhibitor
CN(C(=O)c1cccc(COc2ccc(Cl)cc2Cl)c1)c1ccccc1 | i | i | i | i | -6* | i
C=CCn1c(SCC(=O)NC2CCCc3ccccc32)nnc1-c1ccncc1 (stereo not given) | i | i | i | i | 1.4 | i
Cc1ccc(CN2CCC(NC(=O)c3ccccc3)CC2)cc1 | i | i | i | i | -1.3 | i
c1ccc(CC2CCN(C3=Nc4cccc5cccc3c45)CC2)cc1 | i | i | i | i | -1.4 | -6.1*
COc1ccccc1N(C(=O)c1snc(C(N)=O)c1N)C(C(=O)NC1CCCC1)c1ccc2ncccc2c1 (stereo not given) | -6* | i | i | i | 1.1 | i
COc1ccc(CCNC(=O)c2cc3c(=O)n4ccccc4nc3n(CCCN3CCOCC3)c2=N)cc1OC | i | i | i | i | 0.13 | i
CC(=O)NC(CC(=O)N1CCN(C(C)=O)CC1)c1ccccc1 (stereo not given) | i | i | i | i | -0.53 | i
CCOC(=O)C1CCCN(C(=S)Nc2cccc(Cl)c2C)C1 (stereo not given) | i | i | i | i | -0.8 | i
O=C(OCC(=O)N1CCc2ccccc2C1)c1cccc([N+](=O)[O-])c1 | -6* | i | i | i | -0.46 | i
COc1ccc(-c2noc(CNS(=O)(=O)c3ccc(NC(C)=O)cc3)n2)cc1OC | i | i | i | i | 0.1 | i
CC(=O)n1cc([C@@H]2C=C(C(=O)Nc3ccccc3)O[C@H](OCc3ccc(CO)cc3)C2)c2ccccc21 | i | i | i | i | 0.96 | i
COc1cccc(CN(C)C(=O)C2CC(=O)N(c3ccc4c(c3)OCCO4)C2)c1 (stereo not given) | i | i | i | i | -0.42 | i
Cc1ccc(NC(=O)NC(=O)CN2C(=O)NC3(CCCCCCC3)C2=O)c(C)c1 | i | i | i | i | -0.52 | -5.6*
O=[N+]([O-])c1ccc(O)c(C2=NNC(c3ccccc3F)C2)c1 (stereo not given) | -6* | i | 101* | i | -0.39 | i
CC(=O)Nc1ccc(NC(=O)C(C)OC(=O)c2ccc3[nH]c(C)c(C)c3c2)cc1 (stereo not given) | i | i | i | i | -0.74 | i
Cc1nccn1CCN(C)Cc1cn(Cc2ccccc2)nc1-c1ccc2c(c1)OCO2 | i | i | i | i | -5.5* | i
O=C(c1cccc(NS(=O)(=O)c2cccc(F)c2)c1)N1CCCC1 | i | i | i | i | 0.34 | i
CCOC(=O)c1c(NC(=O)c2ccc(S(=O)(=O)N3CCOCC3)cc2)sc2c1CCN(C(C)C)C2 | i | i | i | i | 0.85 | i
O=[N+]([O-])c1ccc(NCCNS(=O)(=O)c2ccccc2)c(C(F)(F)F)c1 | i | i | i | i | -5.8* | i
COc1ccc(C)cc1Nc1c2c(nc3ccccc13)CCC2 | i | i | i | i | -9.3* | i
CCc1ccccc1OCCCCCNCCO | i | i | i | 11* | -1.8 | i
COc1ccc2nc(NS(=O)(=O)c3ccc(NC(C)=O)cc3)sc2c1 | -7* | i | 122* | i | -0.02 | i
COC(=O)C1=C(COc2ccccc2)NC(=O)NC1c1ccc2ccccc2c1 (stereo not given) | i | i | 45* | i | -0.68 | i
COc1cc(CO)ccc1OCc1ccc(Cl)nc1 | i | i | i | i | -0.58 | i
O=S(=O)(Nc1ccon1)c1ccc(F)c(F)c1 | i | i | i | i | 2.3 | i
SMILES | TRPC4 block | TRPC6 activator | TRPC4 act | TRPC4 potent | Kir21 inh | TRPC6 inhibitor
COc1ccccc1CCC(=O)Nc1ccc2c(c1)CN(Cc1ccc(C)o1)CC2 | i | i | i | i | -0.04 | i
Cc1ccc(S(=O)(=O)N2CCNC(=O)CC2)cc1 | i | i | i | i | 1.8 | i
CN(CCc1ccccc1)C(=O)c1cc(COc2ccc(F)cc2Cl)on1 | i | i | i | i | -0.71 | i
CN(C)CCOC(=O)C1(c2ccccc2)CCOCC1 | i | i | i | 11* | -1.8 | i
O=C1S/C(=C\c2ccc(O)c([N+](=O)[O-])c2)C(=O)N1c1ccccc1Cl | -10* | i | i | i | -0.13 | i
NS(=O)(=O)c1ccc(CCNC(=O)C2CCN(S(=O)(=O)c3ccc(Br)s3)CC2)cc1 | i | i | i | i | 0.73 | i
CCOC(=O)c1n[nH]n(-c2cc(Cl)cc(Cl)c2)c1=O | i | i | i | i | 0.35 | i
CCN1CCN(c2ccc(S(=O)(=O)N3CCCCC3)cc2NC(=O)Cc2ccc(OC)cc2)CC1 | i | i | 63* | i | -1.6 | i
COc1ccc(OC)c(S(=O)(=O)NC2CCSc3ccccc32)c1 (stereo not given) | i | i | i | i | -3.4 | i
O=C(CCCCn1c(=O)[nH]c2ccccc2c1=O)NC1CCN(Cc2ccccc2)CC1 | i | i | 86* | i | 1.2 | i
O=[N+]([O-])c1cccc(-c2nnc(C3CC3)o2)c1 | -6* | i | i | i | 0.19 | i
CCc1ccc2nc(N=C(N)N)nc(C)c2c1 | -8* | i | i | i | -6.1* | i
COc1cccc(CN2CCNC(=O)C2CC(=O)N(C)C2CCCCC2)c1 (stereo not given) | i | i | i | i | -1.6 | i
CC(CCc1ccccc1)NC(=O)CN(C)Cc1ccc(F)cc1 (stereo not given) | i | i | i | i | -4.5* | i
O=[N+]([O-])c1ccc(S(=O)(=O)N2CCN(Cc3ccco3)CC2)cc1 | i | i | i | i | 0.12 | i
CN(CC(=O)Nc1ccccc1N1CCCC1)S(=O)(=O)c1ccc(F)cc1 | i | i | i | i | 0.05 | i
O=c1c2cc(NC(=S)NCCN3CCCCCC3)ccc2nc2n1CCCCC2 | i | i | i | i | -0.73 | i
CN=C1S/C(=C\c2cccc(Cl)c2Cl)C(=O)N1C | i | i | i | i | -1.5 | i
O=C(CCNC(=O)c1ccc(Br)cc1)Nc1ccc(S(=O)(=O)Nc2ncccn2)cc1 | i | i | i | i | -0.5 | i
COc1cc(C)c(NC(=S)Nc2cccc(Cl)c2C)cc1OC | i | i | i | i | -0.7 | i
Clc1cccc(OCCN2CCCC2)c1 | i | i | i | i | -0.19 | i
OCCNC(=S)c1ccccc1 | i | i | i | i | 0.26 | i
